From ChEMBL document CHEMBL1287735, “Synthesis of new acylsulfamoyl benzoxaboroles as potent inhibitors of HCV NS3 protease” (Bioorg Med Chem Lett, 2010)

Key:
[1] = Inhibition of HCV genotype 1 a NS3/4A protease by FRET assay; parameters: species or system Hepatitis C virus subtype 1a
[2] = tested on: Hepatitis C virus; test: Antiviral activity against HCV genotype 1a transfected in human hepatoma cell assessed as inhibition of viral replication; assay type: functional, organism-based, Hepacivirus hominis; settings: subtype 1a
[3] = tested on: Hepatitis C virus; test: Antiviral activity against HCV genotype 1b transfected in human hepatoma cell assessed as inhibition of viral replication; assay type: functional, organism-based, Hepacivirus hominis
[4] = Clearance in Sprague-Dawley rat at 1 mg/kg, iv; assay type: ADME, organism-based; parameters: dose 1 mg/kg, route intravenous; settings: in vivo
How it was run: (§1)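 Rats (n = 3 per route) received compound orally at 5 mg/kg or intravenously at 1 mg/kg. Plasma drug levels were measured with a limit of detection of 0.5 ng/mL, and no PK data were generated for samples below it.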

[5] = (§2) AUC (0 to infinity) in Sprague-Dawley rat at 5 mg/kg, po; assay type: ADME, organism-based, Plasma; parameters: time infinity, dose 5 mg/kg, route oral; settings: Sprague-Dawley, plasma; how it was run: as §1
[6] = tested on: Rattus norvegicus; test: Metabolic absorption in Sprague-Dawley rat at 5 mg/kg, po; assay type: ADME, organism-based; parameters: dose 5 mg/kg, route oral; settings: in vivo
How it was run: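 Rats (n = 3 per route) were dosed orally at 5 mg/kg and intravenously at 1 mg/kg. Value calculated from portal vein drug concentrations after oral dosing relative to those after IV dosing. Limit of detection 0.5 ng/mL.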

[7] = (§3) Oral bioavailability in Sprague-Dawley rat at 5 mg/kg; assay type: ADME, organism-based; settings: Sprague-Dawley, in vivo
How it was run: (§4)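 Dosing was oral at 5 mg/kg and IV at 1 mg/kg (n = 3 each). Bioavailability was calculated from jugular vein drug concentrations after oral administration relative to IV administration. Limit of detection 0.5 ng/mL.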

[8] = tested on: Rattus norvegicus; test: as §2; assay type: ADME, organism-based, Plasma; parameters: time infinity, dose 5 mg/kg, route oral; settings: in vivo, BLD = below limit of detection; how it was run: as §1
[9] = tested on: Rattus norvegicus; test: as §3; assay type: ADME, organism-based; settings: in vivo, BLD = below limit of detection; how it was run: as §4

| SMILES | IC50 [1] [nM] | EC50 [2] [nM] | EC50 [3] [nM] | clearance [4] [mL/min/kg] | AUC(0-inf) [5] [ng·h/mL] | Activity [6] [%] | bioavailability [7] [%] | AUC [8] | Activity ([6]; BLD = below limit of detection) | F [9] |
| --- | --- | --- | --- | --- | --- | --- | --- | --- | --- | --- |
| C=C[C@@H]1C[C@]1(NC(=O)[C@@H]1C[C@@H]2CN1C(=O)[C@H](C(C)(C)C)NC(=O)OCC(C)(C)CCCCc1cccc3c1CN(C3)C(=O)O2)C(=O)NS(=O)(=O)c1cccc2c1COB2O | 0.3 | 52 | 12 | 82 | 14 | 1.6 | 1.2 |  |  |  |
| C=C[C@@H]1C[C@]1(NC(=O)[C@@H]1C[C@@H]2CN1C(=O)[C@H](C(C)(C)C)NC(=O)OCC(C)(C)CCCCc1cccc3c1CN(C3)C(=O)O2)C(=O)NS(=O)(=O)c1ccc2c(c1)B(O)OC2 | 0.4 | 78 | 20 |  |  |  |  |  |  |  |
| O=C(N[C@H]1CCCCC/C=C\[C@@H]2C[C@@]2(C(=O)NS(=O)(=O)c2ccc3c(c2)COB3O)NC(=O)[C@@H]2C[C@@H](OC(=O)N3Cc4cccc(F)c4C3)CN2C1=O)OC1CCCC1 | 0.8 | 70 | 12 |  |  |  |  |  |  |  |
| O=C(N[C@H]1CCCCC/C=C\[C@@H]2C[C@@]2(C(=O)NS(=O)(=O)c2ccc3c(c2)B(O)OC3)NC(=O)[C@@H]2C[C@@H](OC(=O)N3Cc4cccc(F)c4C3)CN2C1=O)OC1CCCC1 | 0.8 | 66 | 8 | 111 |  |  |  | BLD | BLD | BLD |
| CC(C)(C)OC(=O)N[C@H]1CCCCC/C=C\[C@@H]2C[C@@]2(C(=O)NS(=O)(=O)C2CC2)NC(=O)[C@@H]2C[C@@H](OC(=O)N3Cc4cccc(F)c4C3)CN2C1=O [DANOPREVIR] | 0.4 | 1 | 1.1 | 10.7 | 1750 | 17.4 | 20 |  |  |  |
| C=C[C@@H]1C[C@]1(NC(=O)[C@@H]1C[C@@H]2CN1C(=O)[C@H](C(C)(C)C)NC(=O)OCC(C)(C)CCCCc1cccc3c1CN(C3)C(=O)O2)C(=O)NS(=O)(=O)c1ccc2c(c1)COB2O | 0.6 | 66 | 15 |  |  |  |  |  |  |  |
